Screening results: PubChem, several laboratories
Apaf1 inhib – human Apaf-1 inhibition; reconstituted apoptosome caspase-3 activity, DEVD-Rh110 fluorescence; O14727; inhibition, % at 20 µM; 330,000 tested, 0.71% active; active = inhibition of at least 40% at 20 µM;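 note: plate controls were DMSO wells for no effect and DEVD-CHO caspase inhibitor wells for full effect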
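Material: biochemical Apaf-1 apoptosome reconstitution. Medium: Hepes buffer, pH 7.5. Also added: cytochrome c activation, bis-DEVD rhodamine 110 substrate. Timing: 30 min compound preincubation, 50 min activation, room temperature. Measured by: rhodamine 110 fluorescence at Ex 480/Em 540 nm.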
UCH37 inh – inhibitors of human deubiquitinating enzyme UCH37; Q9Y5K5; purified proteasome/UCH37, Ub-AMC cleavage fluorescence; inhibition, % (concentration not given with the values); 330,000 tested, 0.33% active; AID 588478;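 active = mean inhibition over replicate wells above about 20%, limit read from the data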;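 note: 0% = compound-free wells with enzyme and 100% = wells lacking proteasome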
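System: Proteasome-associated human UCH37 deubiquitinase; Input: 0.15 nM proteasome in added enzyme buffer; Also added: Ub-AMC substrate from 1 µM stock; Incubation: 30 min compound-proteasome preincubation then 25 min substrate reaction, room temperature; Detection: fluorescence, ex 355 nm, em 460 nm; Read-out: % inhibition of Ub-AMC cleavage fluorescence; Benchmarks: no-proteasome and no-compound wells.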
CTSL1 counter – counter-screen for PFM18AAP inhibitors: inhibitors of F. hepatica cathepsin L1. recombinant F. hepatica cathepsin L1, Z-Leu-Arg-MCA fluorescence. inhibition, % at 5.96 µM. 300,000 tested, 0.49% active. AID 1906;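 active = inhibition above the mean of all tested compounds plus 3 SD, set per screening campaign, cut at about 17% in these data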;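 note: 0% = plate median of test compound wells and 100% = 1 µM Z-Phe-Ala-diazomethylketone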
PAD4 FP inh – PAD4 (human) enzyme inhibition. Q9UM07. recombinant PAD4, RCA probe fluorescence polarization. inhibition, % at 6.36 µM. 330,000 tested, 0.41% active. AID 485272;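 active = percent inhibition above a cutoff equal to the mean of all tested compounds plus 3 SD, cut at about 15% in these data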;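 note: 0% = PAD4 with RCA probe and DMSO and 100% = probe without PAD4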
PP5 primary – inhibitors of human protein phosphatase 5 (PP5); P53041; purified PP5c, OMFP substrate fluorescence; inhibition, % at 6.7 µM; 320,000 tested, 0.18% active;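 active = inhibition above the campaign's mean inhibition across all tested compounds plus 3 SD, cut at about 9.5% in these data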;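 note: 0% = DMSO only and 100% = 100 µM cantharidin control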
Target sequence (P53041 whole entry, looked up): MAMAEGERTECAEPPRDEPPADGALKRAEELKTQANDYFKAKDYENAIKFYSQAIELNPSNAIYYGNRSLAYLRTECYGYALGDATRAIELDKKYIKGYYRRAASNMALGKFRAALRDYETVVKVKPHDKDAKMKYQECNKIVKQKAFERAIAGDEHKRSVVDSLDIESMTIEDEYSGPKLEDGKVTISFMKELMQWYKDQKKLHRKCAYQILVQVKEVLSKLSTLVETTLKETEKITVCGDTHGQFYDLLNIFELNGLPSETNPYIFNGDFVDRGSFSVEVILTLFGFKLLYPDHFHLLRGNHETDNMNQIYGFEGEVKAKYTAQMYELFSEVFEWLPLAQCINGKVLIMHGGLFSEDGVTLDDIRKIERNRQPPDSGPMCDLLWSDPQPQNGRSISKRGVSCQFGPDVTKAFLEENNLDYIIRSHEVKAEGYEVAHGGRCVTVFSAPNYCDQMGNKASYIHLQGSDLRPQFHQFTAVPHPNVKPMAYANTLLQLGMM
GSTO1 counter – blocks human GSTO1 in RBBP9 counter-screen; 300,000 tested, 1.1% active; recombinant GSTO1, activity-based probe fluorescence polarization; inhibition, % at 5.96 µM; P78417; AID 1974;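 active = inhibition above the campaign mean inhibition plus 3 SD, cut at about 35% in these data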;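 note: 0% = GSTO1-1 with DMSO and 100% = wells lacking GSTO1-1 enzyme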
Target sequence (P78417 whole entry, looked up): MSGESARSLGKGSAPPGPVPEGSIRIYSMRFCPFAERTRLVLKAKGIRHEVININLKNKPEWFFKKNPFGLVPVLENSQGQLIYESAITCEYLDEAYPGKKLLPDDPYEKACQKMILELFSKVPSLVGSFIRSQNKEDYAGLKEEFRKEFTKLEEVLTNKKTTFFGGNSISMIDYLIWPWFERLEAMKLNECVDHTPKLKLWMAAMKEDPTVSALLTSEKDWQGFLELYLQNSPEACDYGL
GSTO1 confirm – GSTO1 (human) inhibition, confirmation. shares compounds with GSTO1 counter. recombinant GSTO1, probe fluorescence polarization. inhibition, % at 5.96 µM. 2,400 tested, 54% active;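 active = inhibition above the primary screen's cutoff, its mean inhibition plus 3 SD, cut at about 35% in these data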;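 note: loss of polarization as inhibitors block binding of rhodamine sulfonate ester activity probe; 0% = GSTO1 with DMSO and 100% = wells lacking GSTO1 enzyme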
PP5 conf – confirmation of human PP5 phosphatase inhibitors; shares compounds with PP5 primary; Purified PP5, fluorogenic phosphatase substrate, fluorescence; inhibition, % at 6.7 µM; 460 tested, 22% active; AID 2331; in the data active = inhibition above about 9.5%
PP1 inh counter – PP1 phosphatase inhibition, counter-screen for PP5 inhibitors | shares compounds with PP5 primary | PP1 enzyme, fluorescent phosphatase substrate | inhibition, % at 6.7 µM | 460 tested, 4% active; in the data active = inhibition above about 16%
PAD4 confirm – confirmation of human PAD4 inhibitors; inhibition, % at 6.36 µM; shares compounds with PAD4 FP inh; recombinant PAD4, RCA probe fluorescence polarization; 1,200 tested, 28% active;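 active = mean inhibition across replicates above the hit cutoff set by the earlier primary screen, cut at about 15% in these data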;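 note: inhibitors block active-site labeling by the probe so polarization falls; 0% = PAD4 with probe and DMSO and 100% = probe without PAD4 enzyme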
Apaf-1 inh conf2 – confirmation of Apaf-1 inhibitors; shares compounds with Apaf1 inhib; reconstituted apoptosome, caspase-3 DEVD-Rh110 fluorescence; inhibition, % at 20 µM; 1,800 tested, 25% active;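 active = mean inhibition of at least 40% at 20 µM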;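 note: plate controls were DMSO wells for no effect and DEVD-CHO caspase inhibitor control wells for full effect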
Rh110 interf inh – Rh110 signal interference in Apaf-1 inhibitor counter-screen. shares compounds with Apaf1 inhib. Rh110 fluorescence interference, quenched caspase reaction. activation (fluorescence interference), % at 20 µM. 1,800 tested, under 10 active;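 active = signal rise of 40% or more at 20 µM, treated as a fluorescence artifact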
Apaf1 inh interf – Apaf-1 inhibitor counter-screen fluorescence artifact; shares compounds with Apaf1 inhib; fluorescence interference counterscreen, Apaf-1 assay format; IC50, µM; 460 tested, under 10 active; AID 588538; call rule not given here
UCH37 reconfirm – UCH37 Ub-AMC cleavage inhibition, confirmed; inhibition, % at 20 µM; shares compounds with UCH37 inh; AID 624100; Proteasome-bound UCH37, Ub-AMC cleavage fluorescence; 480 tested, 27% active;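 active = average inhibition over replicates above about 50%, so the earlier screening hit is confirmed, limit read from the data; inactive = the rest, counted as false positives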;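 note: based on cleavage rate fitted by regression over a 30 min kinetic read; 0% = proteasome plus Ub-AMC and 100% = Ub-AMC without proteasome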
* hit, by the source's call; . = no result shown; ! = repeats disagree. Shown are actives, neighbours in structure and some others; about 2% of the full set was active somewhere.

SMILES | Apaf1 inhib | UCH37 inh | CTSL1 counter | PAD4 FP inh | PP5 primary | GSTO1 counter | GSTO1 confirm | PAD4 confirm | Apaf-1 inh conf2 | Rh110 interf inh | Apaf1 inh interf | UCH37 reconfirm | others
CCOc1cccc(C(c2c(C)n(C)n(-c3ccccc3)c2=O)c2c(C)n(C)n(-c3ccccc3)c2=O)c1OC | 7 | 1 | 0 | -5 | 0 | -6 | . | . | . | . | . | .
COc1cccc(CNC(=O)Cn2c(=O)oc3ccccc32)c1OC | 1 | 7 | 0 | -3 | 1 | -1 | . | . | . | . | . | .
O=C1C=C(Nc2ccccc2C(=O)O)c2ccccc2C1=O | 91* | 82* | 29* | 18* | 1 | 75* | 88* | 61* | 93* | -1 | >100 | 93*
CC1Oc2ccccc2C=C1C=NNC(=O)c1ccccc1O (configuration not stated) | . | -6 | . | . | . | . | . | . | . | . | . | .
CC(=O)N(C1=C(Cl)C(=O)c2ccccc2C1=O)C1CCCCC1 | 85* | 44* | 23* | 17* | 2 | 56* | 73* | 12 | 90* | 5 | >100 | 54*
CC1=NN(c2ccc(F)cc2)C(=O)C1C(c1cccc(O)c1)c1c(C)[nH]n(-c2ccc(F)cc2)c1=O (configuration not stated) | 91* | 9 | -1 | 69* | 2 | 58* | 36* | -8 | 20 | -4 | . | .
Cc1ccccc1C(=O)NN=C1SCC(=O)N1Cc1ccccc1 | . | 0 | . | . | . | . | . | . | . | . | . | .
O=C(c1ccco1)[C@@H]1[C@@H]2C(=O)N(c3ccc(Br)cc3)C(=O)[C@@H]2C2c3ccccc3C=CN21 (some centres not stated) | . | 5 | . | . | . | . | . | . | . | . | . | .
CC(=NNC(=O)c1ccccc1O)c1cccs1 | . | 12 | . | . | . | . | . | . | . | . | . | .
COc1ccc(CCNC(=O)CSc2ccc3ccccc3c2)cc1OC | 0 | 7 | 4 | -8 | 1 | -4 | . | . | . | . | . | .
CC(CC(=O)Nc1ccc(Cl)cc1)=NNC(=O)C(=O)NCCO | . | 6 | . | . | . | . | . | . | . | . | . | .
Nc1nnnn1N=Cc1ccccc1C(F)(F)F | . | 1 | . | . | . | . | . | . | . | . | . | .
Oc1c(Br)cc(Br)cc1CNc1cccc2cccnc12 | 92* | 6 | 29* | 18* | 3 | 67* | 92* | -2 | 59* | 10 | >100 | .
CCOc1cc(/C=N/Nc2ncnc(Cl)c2N)ccc1O | -3 | . | 4 | 0 | 2 | 9 | . | . | . | . | . | .
O=C1C(Cl)=C(Nc2ccc3cn[nH]c3c2)C(=O)c2ccccc21 | . | 46* | 28* | 48* | 4 | 83* | 90* | 15* | . | . | . | 13
Cn1c2ccccc2c2nnc(SCC(=O)Nc3cccc(C(=O)O)c3)nc21 | 6 | 8 | -1 | 3 | 0 | -9 | . | . | . | . | . | .
C=Cc1c(C)c2cc3[nH]c(cc4nc(cc5nc(cc1[nH]2)C(C)=C5CCC(=O)O)C(CCC(=O)O)=C4C)c(C)c3C=C | 11 | 47*! | 4 | 24* | 5 | 89* | 82* | 3 | . | . | . | 100*
CC(=O)Nc1ccc(S(=O)(=O)Oc2cccc(C=N/N=C3/NC(=O)C(CC(=O)O)S3)c2)cc1 (configuration not stated) | . | 9 | . | . | . | . | . | . | . | . | . | .
CCOC(=O)NC(=O)/C(C#N)=C\Nc1ccc(Cl)cc1Cl | -4 | 2 | -1 | 2 | -1 | -5 | . | . | . | . | . | .
CC(C)=CCC1=C(OCC(=O)O)C(=O)c2ccccc2C1=O | 95* | 81* | 45* | 28* | 5 | 89* | 85* | -1 | 88* | -8 | >100 | 39
CN(C)C(=NOC(=O)c1ccccc1)c1nonc1N | . | 0 | . | . | . | . | . | . | . | . | . | .
Cc1[nH][nH]c(=O)c1C(c1c(C)[nH][nH]c1=O)c1cn(Cc2cccc3ccccc23)c2ccccc12 | 95* | 83* | 3 | 31* | 3 | 55* | 41* | 25* | 51* | 11 | >100 | 50
CCC(CNc1cc(OC)cc2cccnc12)NC1CCCCC1 (configuration not stated) | . | 37* | 86* | 90* | 8 | 80* | 9 | 14 | . | . | . | 54*
S=c1[nH]nc(-c2ccccn2)n1N=Cc1ccc(Br)s1 | . | 3 | . | . | . | . | . | . | . | . | . | .
COC(=O)CCC(=O)OC1(C)C(=O)C2=CN(CCCOC(C)C)C(c3ccc(OC)cc3)=CC2=C(Br)C1=O (configuration not stated) | 79* | 3 | 11 | 9 | -1 | 52* | 65* | . | 71* | 5 | >100 | .
SMILES | Apaf1 inhib | UCH37 inh | CTSL1 counter | PAD4 FP inh | PP5 primary | GSTO1 counter | GSTO1 confirm | PAD4 confirm | Apaf-1 inh conf2 | Rh110 interf inh | Apaf1 inh interf | UCH37 reconfirm | others
CCc1cc[n+](C2=C([O-])c3ccccc3C(=O)/C2=N\S(=O)(=O)c2cccs2)cc1 | 68* | 57* | 20* | 10 | 3 | 83* | 82* | . | 64* | 2 | >100 | 62*
O=C(NCc1cccnc1)c1sc2ccccc2c1Cl | -8 | -2 | 1 | -1 | 1 | -2 | . | . | . | . | . | .
O=C1CCCC2=C1C1(O)C(=O)c3ccccc3C1(O)O2 (configuration not stated) | 92* | 65* | 5 | 45* | 17* | 70* | 68* | 33* | 72* | -1 | >100 | 79* | PP5 conf=45*;PP1 inh counter=3
COc1cccc2c(=O)c3cccc(N)c3[nH]c12 | 70* | -1 | -1 | -6 | 1 | 67* | 14 | . | 2 | -4 | . | .
Cc1ccc(C(=O)NNc2cc(N3CCCC3)nc(N3CCCC3)n2)cc1 | 97* | 49* | 0 | 8 | 17* | 49* | 72* | . | 89* | 8 | >100 | 50* | PP5 conf=40*;PP1 inh counter=-1
COc1ccccc1/C=C/C=Nn1c(-c2ccc(F)cc2)n[nH]c1=S | . | 4 | . | . | . | . | . | . | . | . | . | .
NC(=O)C1CCN(C2=C(Cl)C(=O)c3ccccc3C2=O)CC1 | 73* | 82* | 24* | 8 | 7 | 87* | 80* | . | . | . | . | 17
